# ADAM17 inh: ADAM17 inhibitors, primary screen, biochemical, QFRET. Disintegrin and metalloproteinase domain-containing protein 17 (Homo sapiens), P78536. recombinant ADAM17, EDANS/DABCYL FRET peptide cleavage. inhibition, % at 6.95 µM. actives 0.83% (n = 370,000). AID 720648, 2013;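 active = inhibition above the mean of compounds lying between control limits plus 3 SD, set per campaign, cut at about 8.5% in these data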;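 also: 0% = DMSO-only wells as the low control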
# TbMetRS inhib: T. brucei MetRS inhibitors, primary screen, biochemical, luminescence. inhibition, % at 11.9 µM. purified T. brucei MetRS, ATP depletion, Kinase-Glo luminescence. actives 0.4% (n = 360,000);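 active = inhibition above a per-plate cutoff of the control wells' mean inhibition plus 3 SD, cut at about 5.5% in these data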;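 also: 0% = DMSO wells median and 100% = median of wells with control inhibitor compound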
#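 assay system = parasite MetRS enzyme | timing = 15 min preincubation, 2 h reaction, all 25 °C | evaluation = percent inhibition relative to median high and low control wells | medium = HEPES buffer containing pyrophosphatase, BSA, spermine, DTT | compound = single dose, 11.9 µM final nominal, 0.9% final DMSO | detection = Kinase-Glo luminescence, ATP depletion format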
# ADAM10 inh: human ADAM10 inhibitors, primary screen, biochemical, QFRET, HTS. inhibition, % at 7 µM. Disintegrin and metalloproteinase domain-containing protein 10 (Homo sapiens), O14672. recombinant ADAM10, EDANS/DABCYL FRET peptide cleavage, 3 h. actives 0.62% (n = 370,000);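 active = inhibition above a per-campaign cutoff equal to the mean of compounds falling between control-based bounds plus 3 SD, cut at about 20% in these data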;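 also: 0% = DMSO wells while the 100% control is not disclosed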
# Target sequence (O14672 214-748 limits assumed): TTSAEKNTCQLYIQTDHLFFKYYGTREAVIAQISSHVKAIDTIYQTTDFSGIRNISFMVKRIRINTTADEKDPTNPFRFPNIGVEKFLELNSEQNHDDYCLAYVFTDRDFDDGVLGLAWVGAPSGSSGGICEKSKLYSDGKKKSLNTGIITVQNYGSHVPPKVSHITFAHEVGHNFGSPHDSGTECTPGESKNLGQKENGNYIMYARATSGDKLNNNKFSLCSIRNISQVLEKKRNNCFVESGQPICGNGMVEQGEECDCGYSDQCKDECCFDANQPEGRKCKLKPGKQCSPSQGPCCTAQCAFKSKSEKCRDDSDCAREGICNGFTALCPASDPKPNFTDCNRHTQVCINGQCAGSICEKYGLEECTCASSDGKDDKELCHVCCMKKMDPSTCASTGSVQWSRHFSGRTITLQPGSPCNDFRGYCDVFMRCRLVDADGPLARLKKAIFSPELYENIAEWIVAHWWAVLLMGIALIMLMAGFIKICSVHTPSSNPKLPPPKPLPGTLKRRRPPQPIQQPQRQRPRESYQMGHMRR
# PLC-gamma1 inh: PLC-gamma1 enzyme inhibitors, primary screen, biochemical, fluorescence, purified enzyme; 1-phosphatidylinositol 4,5-bisphosphate phosphodiesterase gamma-1 (Homo sapiens), P19174; fluorogenic substrate; inhibition, % at 12.2 µM; actives 0.84% (n = 370,000); AID 720700, 2013
# PLCb3 inh: human PLC-beta3 inhibitors, primary screen, biochemical, fluorescence; inhibition, % at 12.2 µM; actives 0.18% (n = 370,000); 1-phosphatidylinositol 4,5-bisphosphate phosphodiesterase beta-3 (Homo sapiens), Q01970; Purified PLC-beta3, fluorogenic substrate; in the data active = inhibition above about 11%;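 also: 0% = median of compound wells on plate and 100% = full blocker control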
# PLCgamma1 ctr: PLC-gamma1 enzyme inhibitors, counter-screen for PLC-beta3 inhibitor project, biochemical, fluorescence | shares compounds with PLC-gamma1 inh | purified PLC-gamma1, fluorogenic substrate | inhibition, % at 12.3 µM | actives 3.1% (n = 3,300) | AID 743258, 2014
# PLCb3 confirm: PLC-beta3 inhibitor confirmation, biochemical, fluorescence, purified enzyme. shares compounds with PLC-gamma1 inh. fluorogenic substrate fluorescence. inhibition, % at 12.3 µM. actives 1% (n = 3,300). AID 743261, 2014; in the data active = inhibition above about 11%
# An asterisk follows results filed as active; / = not tested or not shown. The list is not random: actives were taken first. Their share in the collection is about 2.3%. Rule as the data show it, unless noted: active = inhibition above about 9.5%; inactive = the rest.
SMILES,ADAM17 inh,TbMetRS inhib,ADAM10 inh,PLC-gamma1 inh,PLCb3 inh,PLCgamma1 ctr,PLCb3 confirm
CCO[C@H]1OC(C(=O)N2CCN(C)CC2)=C[C@@H](c2ccc3c(c2)OCO3)[C@@H]1CCCO,6.9,-0.4,2.6,7.0,19.7*,-4.4,1.0
O=C(O)c1cccc(S(=O)(=O)NCC2COc3ccccc3O2)c1 (stereo unspecified),4.1,-0.3,-13.3,9.8*,1.2,-8.2,-2.3
CN1CCCC(CC2Oc3ccccc3Sc3ccccc32)C1 (stereo unspecified),1.1,-0.4,-5.3,-0.8,3.0,/,/
CCc1ccccc1NC(=O)CCC(=O)N1CCN(C(C)=O)CC1,-1.4,-0.3,-1.9,2.5,5.1,/,/
Cc1ccc2nc(SC(C)C(=O)NC3CCCC3)[nH]c2c1 (stereo unspecified),-0.9,0.3,-6.8,-0.6,5.0,/,/
O=C(N/N=C/c1ccc(OC(=O)c2cccs2)cc1)c1ccc(F)cc1,3.1,0.2,6.3,10.2*,11.3*,-1.4,4.5
CCOc1ccc(NC(=O)c2ccc(NS(=O)(=O)c3cccc4cccnc34)cc2)cc1,0.0,-0.8,0.2,-1.3,-5.1,/,/
CC(=O)c1cn(CC(=O)Nc2ccccc2C(F)(F)F)c2ccccc12,-3.6,-0.4,6.6,2.7,-6.1,/,/
CC(=O)NC12CC3CC(C1)CC(C(=O)N(C)Cc1cccc(Cl)c1Cl)(C3)C2,-1.6,-0.3,10.5,13.2*,-3.1,-4.7,-1.7
CCC(=O)NCCc1nc2ccccc2n1Cc1ccc(C)cc1,-0.6,0.3,-6.1,19.3*,-1.8,-8.2,-4.8
CC1(C(=O)NS(=O)(=O)C2CC2)CCCN(C(=O)c2cccs2)C1 (stereo unspecified),1.2,0.2,0.5,1.8,-0.7,/,/
COc1ccc(Cl)cc1NC(=O)C1CCN(C(=O)C2CC(=O)N(c3ccc(C)cc3)C2)CC1 (stereo unspecified),0.9,-0.6,8.3,2.2,-3.1,/,/
CC1(C)c2ccccc2-c2nc3ccccc3cc2C1O (stereo unspecified),4.2,-1.0,-7.9,10.8*,-2.2,-9.0,-10.3
O=C(COC(=O)Cc1ccsc1)Nc1ccc(Br)cc1F,-1.6,0.5,-2.5,-1.2,-8.5,/,/
O=[N+]([O-])c1nccn1CC(O)CO (stereo unspecified),-6.4,-0.8,-6.9,10.3*,8.0,-1.9,1.5
COc1ccc(OC)c(NC(=O)COC(=O)C2CCCCC2)c1,4.2,-0.1,14.9,10.4*,12.2*,-1.7,0.8
CCCCNC(=O)CCc1nc2cccnc2n1Cc1ccccc1,-2.3,-1.5,0.0,0.3,-7.1,/,/
CCc1ccc(C2(C)SC(NC(C)=O)=NN2C(C)=O)cc1 (stereo unspecified),5.1,-0.5,6.5,13.0*,6.6,-0.8,0.6
COc1ccc(C(C#N)=Cc2cc(OC)c(OC)c(OC)c2)cc1,-2.3,/,-7.8,-13.8,-17.6,/,/
CCC(Oc1ccccc1)C(=O)Nc1ccc(C)c(S(=O)(=O)N2CCOCC2)c1 (stereo unspecified),-2.7,-0.5,-1.9,3.1,-11.1,/,/
CC1(C(=O)NS(=O)(=O)c2ccc(Cl)cc2)CCN1C(=O)CCc1ccccc1 (stereo unspecified),-1.8,0.0,-11.6,-1.6,-1.1,/,/
O=C(NCCc1csc(-c2cccnc2)n1)c1ccc(Cl)cc1,1.5,1.5,14.6,12.7*,3.9,-1.0,2.8
Fc1cc(F)cc(NC(=S)NN2CCOCC2)c1,0.3,-0.6,12.5,11.1*,7.6,-0.3,0.0
CC(C)(C)NC(=O)CCCCCCCC(=O)NC(C)(C)C,4.6,0.2,-1.6,13.2*,11.4*,-6.0,-1.4

# Screens as filed in PubChem.
